Results collected from several papers.
Lines come from different studies, so protocols differ.
Target: Phosphatidylinositol 4,5-bisphosphate 3-kinase catalytic subunit gamma isoform (PIK3CG, Homo sapiens, UniProt P48736)

SMILES | effect on | method | concentration | remaining binding [%]
Nc1ncc2c(n1)-c1c([nH]c3ccc(C#CC4CC4)cc13)CCCC2 | binding | competition with immobilised ligand | 1 µM | 77
N[C@@H]1CCN(c2nccc(-c3cnn4ncccc34)n2)C1 | binding | – | 1 µM | 100
NS(=O)(=O)c1cc(NC(=O)Cc2ccccc2)ccc1Oc1cccc(Cl)c1 | cell-free assay | competition with immobilised ligand | 1 µM | 77
CN(c1nccc(-c2cnn3ncccc23)n1)C1CC1 | binding | – | 1 µM | 100
COc1cnc(Nc2cccc(S(N)(=O)=O)c2)nc1N1CCN(c2ccccc2)CC1 | binding | competition with immobilised ligand | 1 µM | 94
O=C(NCCCN1CCOCC1)c1ccc(Nc2nccc(-c3cc4ccccc4s3)n2)cc1 | binding | competition with immobilised ligand | 1 µM | 20
O=C(Nc1c[nH]nc1C(=O)NC1CCNCC1)c1cc(F)cc(F)c1 | binding | competition with immobilised ligand | 1 µM | 100
C[C@H](c1cccc(C#N)c1)n1cc(Cl)cc(C(N)=O)c1=N | cell-free assay | competition with immobilised ligand | 1 µM | 98
N#Cc1ccccc1CSc1nnc2c(n1)[nH]c1ccccc12 | binding | competition with immobilised ligand | 10 µM | 100
Cn1cc(Cl)c2c(Oc3c(F)cc(Nc4cc(Cl)nc(N)n4)cc3F)ccnc21 | cell-free assay | competition with immobilised ligand | 0.1 µM | 82
COc1cnc(Nc2cccc(S(N)(=O)=O)c2)nc1N1CCN(c2ccccc2)C(=O)C1 | binding | competition with immobilised ligand | 1 µM | 34
CCN1CCN(Cc2ccc(C(=O)Nc3ccc(C)c(Oc4ccc5c(c4)CC(=O)N5)c3)cc2C(F)(F)F)CC1 | binding | competition with immobilised ligand | 1 µM | 93
CCCOc1ccc([C@H]2[C@H](C(=O)O)[C@@H](c3ccc4c(c3)OCO4)CN2CC(=O)Nc2c(CC)cccc2CC)cc1 | cell-free assay | competition with immobilised ligand | 1 µM | 68
O=C(c1ccc(Nc2nccc(-c3cc4ccccc4s3)n2)cc1)N1CCC(N2CCCC2)CC1 | binding | competition with immobilised ligand | 1 µM | 27
c1cnn2ncc(-c3ccnc(N4CCC45COC5)n3)c2c1 | binding | – | 1 µM | 74
N#Cc1ccc(Nc2ccc3[nH]c(=O)[nH]c3c2)c(Cl)c1 | cell-free assay | competition with immobilised ligand | 1 µM | 92
O=C(NCCCN1CCOCC1)c1ccc(Nc2ncc(Cl)c(-c3ccc(Cl)s3)n2)cc1 | binding | competition with immobilised ligand | 1 µM | 100
C[C@@]1(Cc2ccc(C#N)cc2)C(=O)N(c2cc(Cl)cc(Cl)c2)c2ncc(C(=O)NC3(c4nc(C5CCC5)no4)CC3)n21 | cell-free assay | competition with immobilised ligand | 1 µM | 95
CN(C)c1nccc(-c2cnc3ncccn23)n1 | binding | – | 1 µM | 39
COCCOc1nc(-c2ccc(Cl)nc2)nc2c1CN(C(=O)c1ncn3ccccc13)CC2 | cell-free assay | competition with immobilised ligand | 0.1 µM | 100
F[C@@H]1CCN(c2nccc(-c3cnn4ncccc34)n2)C1 | binding | – | 1 µM | 100
CC(C)(C)c1ccc(-c2nc(CBr)nn2-c2cccc(O)c2)cc1 | cell-free assay | competition with immobilised ligand | 10 µM | 94
C[C@H]1CCN(c2nccc(-c3cnn4ncccc34)n2)C1 | binding | – | 1 µM | 82
C[C@@H](c1ccc(-n2cnc3c(N)ncnc32)cc1)N1CCc2nn(C)c(Cc3ccccc3)c2C1=O | binding | competition with immobilised ligand | 0.1 µM | 85
